HCV NS3 hel inh: inhibitors of Hepatitis C virus NS3 helicase | 290,000 compounds, 0.56% hits | NS3 helicase DNA unwinding, Cy5 molecular beacon fluorescence | AID 1800 | inhibition, % at 10.9 µM;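 active = inhibition above the mean of all tested compounds plus 3 SD, set per campaign, cut at about 35% in these data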
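test system = hepatitis C virus NS3 helicase domain fragment enzyme | reagent = annealed dual-labelled DNA beacon duplex, ATP-started | times = 1 h at 25 °C | detection = Cy5 fluorescence, 0 and 60 min reads | read-out basis = percent inhibition from t60/t0 fluorescence ratio | control set = DMSO and thioflavine S | replication = one well per compound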
UPR XBP1 act: adaptive UPR (XBP1) activation. CHO-XBP1 luciferase reporter, IRE1-XBP1 UPR activation, luminescence; percent of tunicamycin response, DMSO as zero. activation, % at 20 µM. 330,000 compounds, 0.33% hits. AID 463104;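 active = versus positive control, 20 µM dose yields 30% or more activation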
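Signal: luciferase luminescence; Assay system: CHO-XBP1 luciferase reporter cells; Amount: one thousand reporter cells per well; Dosing: 20 µM single concentration, DMSO 1%; Benchmarks: high control tunicamycin 10 µg/mL final, low control DMSO vehicle only; Schedule: 6 h compound exposure at 37 °C, 5% CO2; Evaluation: percent activation relative to tunicamycin reference.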
PfM18AAP inh: blocks P. falciparum M18 aspartyl aminopeptidase. inhibition, % at 7.35 µM. recombinant PfM18AAP, H-Glu-NHMec fluorogenic cleavage. 290,000 compounds, 1.2% hits. AID 1822;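 active = inhibition above the campaign mean inhibition over all tested compounds plus 3 SD, cut at about 28% in these data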
p97 ATPase inh: human p97 ATPase inhibition. P55072. recombinant p97 ATPase, Kinase-Glo ATP luminescence, 3 h. inhibition, % at 8 µM. 220,000 compounds, 0.42% hits. AID 1481; in the data active = inhibition above about 15%
Target sequence (P55072 whole entry, looked up): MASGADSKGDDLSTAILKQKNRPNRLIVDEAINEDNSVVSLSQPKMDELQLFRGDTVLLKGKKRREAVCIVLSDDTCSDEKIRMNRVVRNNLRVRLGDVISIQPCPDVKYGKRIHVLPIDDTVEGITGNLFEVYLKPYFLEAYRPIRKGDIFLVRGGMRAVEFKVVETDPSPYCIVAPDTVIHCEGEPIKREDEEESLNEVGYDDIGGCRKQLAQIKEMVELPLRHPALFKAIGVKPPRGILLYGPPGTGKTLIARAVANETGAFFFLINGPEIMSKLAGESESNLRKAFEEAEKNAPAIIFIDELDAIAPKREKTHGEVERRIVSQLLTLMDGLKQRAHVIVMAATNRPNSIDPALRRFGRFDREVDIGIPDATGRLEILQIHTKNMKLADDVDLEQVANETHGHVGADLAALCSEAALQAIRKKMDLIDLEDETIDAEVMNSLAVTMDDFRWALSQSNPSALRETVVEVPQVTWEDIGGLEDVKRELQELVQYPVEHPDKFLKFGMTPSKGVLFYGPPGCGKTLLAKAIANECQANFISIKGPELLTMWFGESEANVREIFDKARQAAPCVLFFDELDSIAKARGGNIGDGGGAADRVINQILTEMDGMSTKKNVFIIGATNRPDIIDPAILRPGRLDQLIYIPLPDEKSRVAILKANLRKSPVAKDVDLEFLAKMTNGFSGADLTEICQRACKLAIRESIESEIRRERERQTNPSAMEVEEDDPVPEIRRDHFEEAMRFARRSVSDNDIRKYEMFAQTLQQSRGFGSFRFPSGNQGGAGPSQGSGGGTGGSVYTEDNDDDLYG
CHOP inhibitor: inhibitors of CHOP induction in ER stress response; 220,000 compounds, 3.8% hits; CHO-K1 CHOP-promoter luciferase, tunicamycin-induced, 15-18 h; inhibition, % at 10 µM; AID 2732;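 active = compounds that reduced the stress-induced luciferase reporter signal by more than about 70% of percent inhibition, limit read from the data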
UPR CHOP act: activators of apoptotic arm of unfolded protein response (CHOP). CHO-CHOP luciferase reporter, UPR activation, luminescence; percent of tunicamycin response over DMSO baseline. activation, % at 10 µM. 330,000 compounds, 0.34% hits. AID 449763;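 active = at 10 µM dose, activation of 40% or more, normalized to positive control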
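Evaluation: % reporter activation, DMSO baseline versus tunicamycin full activation; System: CHO-CHOP luciferase reporter cell line; Input: 500 cells/well; Incubation: 6 h compound treatment, 37 °C; Measured by: Steady-Glo luciferase luminescence; Dosing: one dose, 10 µM in 0.5% DMSO; Buffer or medium: F12 medium, 10% FBS; Benchmarks: positive tunicamycin 10 µg/mL, negative DMSO alone.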
p97 inh conf: confirmation of human p97 ATPase inhibitors. 760 compounds, 44% hits. shares compounds with p97 ATPase inh. recombinant p97 ATPase, Kinase-Glo ATP luminescence. inhibition, % at 8 µM;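 active = percent inhibition of p97 ATPase above a set limit, the primary screen's mean plus 3 SD, cut at about 15% in these data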
A number is an active result; i = inactive; nt = no result given. The list is not random: actives were taken first. Their share in the collection is about 4.5%.

SMILES	HCV NS3 hel inh	UPR XBP1 act	PfM18AAP inh	p97 ATPase inh	CHOP inhibitor	UPR CHOP act	p97 inh conf
Cc1cccc(C(=O)NCCc2nnc(SCC(=O)Nc3cccc(C(=O)O)c3)n2C)c1	i	i	i	nt	nt	i	nt
Cc1ccccc1NS(=O)(=O)c1ccc(NC(=O)CSCc2ccc(Br)cc2)cc1	i	i	i	i	80	i	nt
Cc1ccc(N2CC(C(=O)Nc3ncc([N+](=O)[O-])s3)CC2=O)cc1 (configuration not stated)	i	i	i	nt	nt	i	nt
CC(C)CC(=O)Nc1nc(-c2ccc(S(=O)(=O)N3CCOCC3)cc2)cs1	i	i	i	nt	nt	i	nt
O=[N+]([O-])c1ccc(OCCO)nc1	i	i	i	i	i	i	nt
CCOC(=O)c1c(NC(=O)CSc2c[nH]c3ccccc23)sc2c1CCCC2	i	i	i	i	76	i	nt
Cc1[nH]n(-c2ccccc2)c(=O)c1/C=C1\C=NN=C1c1ccccc1	i	i	i	18	i	i	17
COc1cc(NCCCC(C)N)c2ncccc2c1 (configuration not stated)	i	nt	i	15	i	nt	i
O=C(CSc1ccc(F)cc1)Nc1ccccc1Br	i	i	i	15.3	i	i	i
COc1ccc(-c2csc3ncnc(N4CCN(c5ccc(OC)cc5)CC4)c23)cc1	i	i	i	nt	nt	i	nt
COc1ccc(-c2c(-c3cccc(C)c3)oc3ccc(-c4ccc5c(c4)OCO5)cc23)cn1	nt	i	nt	nt	nt	i	nt
CCOc1cc(S(=O)(=O)NC2CCCCCC2)ccc1F	i	i	i	i	75.9	i	nt
O=C(Cc1ccc(-n2c(=O)[nH]c3ccsc3c2=O)cc1)N1CCN(c2ccc(Cl)cc2)CC1	i	i	i	i	i	i	nt
Cc1ccccc1C(=O)NCC(=O)OC1CCCCC1=O (configuration not stated)	nt	i	nt	nt	nt	i	nt
COc1ccc(N=Nc2[nH]c3ccc(C)cc3c2O)cc1	i	i	i	i	90.7	i	nt
Cc1ccc(-c2nnc(NCc3nc4ccccc4[nH]3)c3ccccc23)cc1S(=O)(=O)N1CCOCC1	i	i	i	15	i	i	i
CC(=O)c1ccc(NC(=S)NC(C)c2ccc(Cl)cc2Cl)cc1 (configuration not stated)	i	i	i	i	72.9	i	nt
CCOC(=O)CSc1nnc2c(n1)C1(C)CCC2C1(C)C (configuration not stated)	i	i	i	i	i	i	nt
COc1ccc(/C=C2\SC(=S)N(CCC(=O)Nc3ccc(C(=O)O)cc3)C2=O)cc1	i	i	i	nt	nt	i	nt
Oc1ccc2ccccc2c1C=NCc1cn2ccsc2n1	i	i	i	40.0	i	i	i
CSc1nsc(N/N=C/c2ccccc2)c1C#N	i	i	i	i	i	i	nt
COc1ccc(CN2CCN(S(=O)(=O)c3ccc(C)cc3)CC2)cc1OC	nt	i	nt	nt	nt	i	nt
O=C(Cn1ncc2c(=O)oc3ccccc3c21)Nc1nc2ccccc2s1	i	nt	i	i	88	nt	nt
COc1cc(NC(=O)c2ccccc2Cl)c2ncccc2c1	i	i	i	nt	nt	i	nt
Oc1ccc2ccccc2c1C=NC12CN3CCN(CN(C3)C1)C2	i	i	i	20	i	i	21
SMILES	HCV NS3 hel inh	UPR XBP1 act	PfM18AAP inh	p97 ATPase inh	CHOP inhibitor	UPR CHOP act	p97 inh conf
CSc1c(CC(=O)NCCO)n(C)c2ccccc12	i	i	i	17	i	i	i
Cc1ccc(-n2nnnc2SCC(=O)Nc2nc(-c3ccc(F)cc3)cs2)cc1C	i	i	i	i	i	i	nt
O=[N+]([O-])c1ccc(-c2cn(-c3ccccc3)c(=S)[nH]2)cc1	i	i	i	i	i	i	nt
NS(=O)(=O)c1ccc(NC2=CC(c3ccc([N+](=O)[O-])cc3)N(c3ccc(S(N)(=O)=O)cc3)C2=O)cc1 (configuration not stated)	i	i	i	i	i	i	nt
S=C(Nc1ccc2nsnc2c1)N1CCCC1	i	i	i	20.6	i	i	i
CCCCn1nc2cc(C(=O)NCc3ccc(OC(F)(F)F)cc3)ccc2c1OC	i	i	i	16.0	i	i	i
Nc1c(N2CCCC2)cc(Cl)c2nonc12	i	i	i	32	i	i	20
CC1CCCN(C(=O)CCNS(=O)(=O)c2ccc3c(c2)oc(=O)n3C)C1 (configuration not stated)	i	i	i	nt	nt	i	nt
CCOc1cc(/C=C2\C(=O)N(CCC#N)N=C2C)ccc1OCC(N)=O	i	i	i	17.2	i	i	i
Cc1cc(F)ccc1S(=O)(=O)N1CCCOC1CNC(=O)C(=O)NC1CC1 (configuration not stated)	i	i	i	nt	nt	i	nt
NNC(=O)c1ccc(CSc2nc3ccccc3s2)cc1	i	i	i	i	i	i	nt
CC(C)(C)c1cc(=O)n(-c2ccccc2)[nH]1	i	nt	i	34.4	70.0	nt	i
C(=N\Nc1nc2ccccc2[nH]1)/c1cccc2cccnc12	i	i	i	20	88	i	i
CC(=O)NS(=O)(=O)c1ccc(NC(=O)c2cc3c(=O)n4ccccc4nc3s2)cc1	i	i	i	17	i	i	i
O=C(c1cccc(Br)c1)N1CCN(c2cnn(-c3ccccc3)c(=O)c2Cl)CC1	i	i	i	i	i	i	nt
O=C(OCC(=O)c1c[nH]c2ccccc12)c1ccc([N+](=O)[O-])s1	i	i	i	31.2	i	i	40.1
COc1cc(C)nc(NS(=O)(=O)c2ccccc2Cl)n1	i	i	i	nt	nt	i	nt
CC1Oc2ccccc2N(CC(=O)N2CCCC2)C1=O (configuration not stated)	i	i	i	nt	nt	i	nt
O=C(COc1ccc2c(-c3ccccc3)cc(=O)oc2c1)NC1CCS(=O)(=O)C1 (configuration not stated)	nt	i	nt	nt	nt	i	nt
O=C(c1ccc2[nH]c(=O)c(=O)[nH]c2c1)N1CCc2ccccc21	i	i	i	nt	nt	i	nt
Cc1[nH][nH]c(=O)c1C(c1ccc(-c2ccc(C(=O)O)cc2)o1)c1c(C)[nH][nH]c1=O	i	nt	i	24.6	i	nt	i
CCC(=O)Nc1ccc(NC(=O)c2cccc3ccccc23)cc1	i	i	i	nt	nt	i	nt
CSc1ccccc1NC(=O)Nc1ccc(F)c(Cl)c1	i	i	i	25	i	i	i
O=S(=O)(NCC(c1ccc2c(c1)OCO2)N1CCN(c2ccccc2)CC1)c1ccccc1 (configuration not stated)	nt	i	nt	nt	nt	i	nt
C#CCOCCOCCOCCNc1nc(N2CCN(C(=O)[C@H](CCC(=O)O)n3cc([C@@H](N)CO)nn3)CC2)nc(N2CCN(C(=O)[C@H](CCC(=O)O)n3cc([C@@H](N)CCSC)nn3)CC2)n1	nt	i	nt	nt	nt	i	nt
CCOC(=O)NC(=O)CSc1nc2ccccc2[nH]1	i	i	i	16.4	i	i	i
CCn1c2ccccc2c2cc(NC(=O)CSc3nccc(=O)[nH]3)ccc21	i	i	i	20	i	i	29

From PubChem BioAssay
